Data: ChEMBL document CHEMBL1121901, “Synthesis and structure-activity relationship of spiro[isochromanpiperidine] analogues for inhibition of histamine release” (1981)
The source made the active and inactive calls. The calls are words filed in the database; no cut-off is given here.

Columns and labels:
[1] = species on record: Rattus norvegicus; experiment: (§1) Inhibitory activity on the compound 48/80 induced release of Histamine from isolated rat peritoneal mast cells at a dose of 5*10e-4 mol; type: functional
Summary of the method: (§2)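 Rat peritoneal cells (~10% mast cells) collected by lavage with Tris-HCl-buffered (10 mmol, pH 7.4) salt solution. The reaction was stopped on ice. Histamine was measured by o-phthalaldehyde fluorometry in duplicate, expressed as % of total minus spontaneous release, with % inhibition taken versus 48/80 alone.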

[2] = species on record: Rattus norvegicus; experiment: Inhibitory activity against 48/80 induced release of Histamine from isolated rat peritoneal mast cells at a dose of 2*10e-4 mol; type: functional; summary of the method: as §2
[3] = species on record: Rattus norvegicus; experiment: Inhibitory activity on the compound (in 0.5% CMC solution) 48/80 induced release of Histamine rat mast cell degranulation at a dose of 0.25micorg/mL, incubated for 15 min at 37 degree C; type: functional
Summary of the method: (§3)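 Harvested rat peritoneal mast cells were preincubated 15 min at 37 °C with test compound suspended in 0.5% CMC (final 10^-3 mol/L). Degranulation was scored by inverted phase-contrast microscopy, counting >100 mast cells. % inhibition = 100[1 − (X − Z)/(Y − Z)], where Z corrects for degranulation in control medium.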

[4] = species on record: Rattus norvegicus; experiment: Inhibitory activity against 48/80 induced release of Histamine from isolated rat peritoneal mast cells at a dose of 5*10e-4 mol; type: functional; summary of the method: as §2
[5] = species on record: Rattus norvegicus; experiment: Inhibitory activity against 48/80 induced release of Histamine from isolated rat peritoneal mast cells at a dose of 5*10e-4 mol; Inactive; type: functional, cell-based
[6] = species on record: Rattus norvegicus; experiment: Inhibitory activity against 48/80 induced release of Histamine from isolated rat peritoneal mast cells at a dose of 10e-3 mol; Inactive; type: functional, cell-based; summary of the method: as §2
[7] = species on record: Rattus norvegicus; experiment: Inhibitory activity of histamine release at 2*10e-3 mol; type: functional
[8] = species on record: Rattus norvegicus; experiment: Inhibitory activity against 48/80 induced release of Histamine from isolated rat peritoneal mast cells at a dose of 10e-3 mol; type: functional; summary of the method: as §2
[9] = species on record: Rattus norvegicus; experiment: as §1; type: functional; summary of the method: as §2; remark: listed apart in the source
[10] = species on record: Rattus norvegicus; experiment: Inhibitory activity on the compound 48/80 induced release of Histamine from isolated rat peritoneal mast cells at a dose of 10e-3 mol; type: functional; summary of the method: as §2
[11] = species on record: Rattus norvegicus; experiment: Inhibitory activity on the compound 48/80 induced release of Histamine from isolated rat peritoneal mast cells at a dose of 2*10e-4 mol; type: functional; summary of the method: as §2
[12] = species on record: Rattus norvegicus; experiment: Inhibitory activity on compound (in 0.5% CMC solution) 48/80 induced rat mast cell degranulation at a dose of 0.25micorg/mL, incubated for 15 min at 37 degree C; type: functional; summary of the method: as §3
[13] = species on record: Rattus norvegicus; experiment: Inhibitory activity (10e-3 mol/L) against 48/80 induced rat mast cell degranulation at a dose of 0.25ug/mL, incubated for 15 min at 37 degree C; type: functional; summary of the method: as §3

Cl.O=C1OCC2(CCN(Cc3ccccc3)CC2)c2ccccc21
Inhibition [1]: 31% | Inhibition [2]: 5%

CN(CCC1(C)COCc2ccccc21)Cc1ccccc1 (centres undefined)
Inhibition [3]: -8%

CCCCCCN1CCC2(CC1)Cc1ccccc1C(=O)O2.Cl
Inhibition [2]: 32% | Inhibition [4]: 67%

O=C1OC2(CCNCC2)Cc2ccccc21
inhibition [5]: inactive

CN1CCC2(CC1)Cc1ccccc1C(=O)O2
inhibition [5]: inactive

CN1CCC(CO)(c2ccccc2)CC1
inhibition [6]: inactive

C[N+]1(Cc2ccccc2)CCC2(CC1)Cc1ccccc1C(=O)O2.[I-] (centres undefined)
Inhibition [7]: 28%

CCCCCN1CCC2(CC1)Cc1ccccc1C(=O)O2.Cl
Inhibition [8]: 79% | Inhibition [2]: 23% | Inhibition [4]: 35%

CCCCCCCCCCN1CCC2(CC1)Cc1ccccc1C(=O)O2
inhibition [9]: inactive

CCCCCCCN1CCC2(CC1)Cc1ccccc1C(=O)O2.Cl
Inhibition [1]: 100% | Inhibition [10]: 100% | Inhibition [11]: 64%

O=C([O-])c1cc(=O)c2c(OCC(O)COc3cccc4oc(C(=O)[O-])cc(=O)c34)cccc2o1.[Na+].[Na+] [CROMOLYN SODIUM]
Inhibition [8]: 80% | Inhibition [2]: 31% | Inhibition [4]: 58%

C=CCN1CCC2(CC1)Cc1ccccc1C(=O)O2
inhibition [5]: inactive

Cl.c1ccc(CCN2CCC3(CC2)COCc2ccccc23)cc1
Inhibition [8]: 100% | Inhibition [2]: 28% | Inhibition [4]: 96%

CN1CCC2(CC1)COC(=O)c1ccccc12
inhibition [5]: inactive

O=C1OC2(CCC(Cc3ccccc3)CC2)Cc2ccccc21 (centres undefined)
Inhibition [12]: 52%

Cl.O=C1OC2(CCN(Cc3ccccc3)CC2)Cc2ccccc21
Inhibition [3]: 94.5% | Inhibition [8]: 76% | Inhibition [2]: 20% | Inhibition [4]: 40%

C=CCN1CCC2(CC1)OC(=O)c1ccccc1C2C(=O)OCC (centres undefined)
inhibition [5]: inactive

CCCCCCCCN1CCC2(CC1)Cc1ccccc1C(=O)O2
inhibition [9]: inactive

O=C1OC2(CCN(C3CCCCC3)CC2)Cc2ccccc21
inhibition [5]: inactive

CN1CCC2(CC1)COCc1ccccc12
inhibition [5]: inactive

OCC1(c2ccccc2)CCN(CCc2ccccc2)CC1
Inhibition [8]: 49%

CCOC(=O)C1c2ccccc2C(=O)OC12CCN(C)CC2 (centres undefined)
inhibition [5]: inactive

Cl.O=C1OC2(CCN(CCCc3ccccc3)CC2)Cc2ccccc21
Inhibition [8]: 85% | Inhibition [2]: 5% | Inhibition [4]: 18%

OCC1(c2ccccc2)CCN(Cc2ccccc2)CC1
inhibition [6]: inactive

CCCN1CCC2(CC1)Cc1ccccc1C(=O)O2
inhibition [5]: inactive

O=C1OCC2(CCN(CCc3ccccc3)CC2)c2ccccc21
Inhibition [8]: 100% | Inhibition [2]: 15% | Inhibition [4]: 94%

Cl.O=C1OC2(CCN(c3ccccc3)CC2)Cc2ccccc21
Inhibition [13]: 29.1%

CCOC(=O)C1c2ccccc2C(=O)OC12CCN(Cc1ccccc1)CC2.Cl (centres undefined)
Inhibition [8]: 84% | Inhibition [4]: 12%

Cl.O=C1OC2(CCN(CC3CCCCC3)CC2)Cc2ccccc21
Inhibition [8]: 83% | Inhibition [4]: 47%

Cl.O=C1OC2(CCN(CCc3ccccc3)CC2)Cc2ccccc21
Inhibition [8]: 86% | Inhibition [4]: 6%

CCCCN1CCC2(CC1)Cc1ccccc1C(=O)O2.Cl
Inhibition [8]: 85% | Inhibition [2]: 18% | Inhibition [4]: 43%

CC(C)CN1CCC2(CC1)Cc1ccccc1C(=O)O2
inhibition [5]: inactive
